The campaign covered roughly 300,000 compounds. About 4,400 (1.5%) were called active.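 How the source made its calls: active means mean inhibition across valid replicates above about 55% (limit read from the data); inconclusive means mean below that limit but half or more replicates reach it; inactive means mean below it, under half of replicates reach it.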 What follows is part of a selection rich in actives, with near analogues and random picks from the rest.

This assay is described as follows: Trypanosoma cruzi replication blockers in host cells – luminescence, NIH3T3 host cells, primary screen (AID 1885).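 Further: signal also drops with host cell toxicity which is not excluded here; 0% = plate median of DMSO wells and 100% = zero luminescence signal; higher percent means less beta-gal luminescence so fewer parasites.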 The following applies: T. cruzi beta-gal in NIH3T3, luminescence, 90 h; active compounds read high; concentration not given here. Put shortly:
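System – NIH/3T3 host cells with β-galactosidase reporter T. cruzi · Doses – single 50 nL compound addition per well in DMSO · Reagent – 5000 T. cruzi trypomastigotes/well · Medium – Low-serum DMEM with 2% FBS · Timing – ≥90 h infection period, 3 h prior cell attachment · Evaluation – parasite load inhibition, % · Technique – GalScreen luminescence, 60 min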
Consider `CC(C)CN(C(=O)COC(=O)c1ccc2ccccc2c1)c1c(N)n(Cc2ccccc2)c(=O)[nH]c1=O`, for which the inhibition (usually the drop in the measured response relative to a control, in per cent) was 2.62% (inactive).

With `CCOc1ccc2ccccc2c1/C=N/NC(=O)c1c(C)cc(C)[nH]c1=O`, the inhibition was 13.7% (inactive).

Turning to `Cc1ncn(C23CC4CC(CC(O)(C4)C2)C3)n1`, the inhibition was 5.6% (inactive).

With `COc1ccc(-c2cc(C(=O)N(C)CC(=O)Nc3ccccc3Cl)c3ccccc3n2)cc1OC`, the inhibition was 9.44% (inactive).

Turning to `COc1ccc(CN2CCCC(C(=O)N3CCCCC3)C2)cc1` (stereo not drawn), the inhibition was 27.2% (inactive).

On to `COc1ccc(CC(=O)Nc2ccc3c(c2)CCC3)cc1S(=O)(=O)N1CCOCC1`, for which the inhibition was -10.7% (inactive).

With `CCN(CC)CCN(C(=O)c1cccc([N+](=O)[O-])c1)c1nc2ccc(OC)cc2s1`, the inhibition was 55.5% (active).

With `Cc1nc(N2CCC(C)CC2)c2c(C)c(C(=O)Nc3cc(F)ccc3C)sc2n1`, the inhibition was 49.5% (inactive).

Regarding `N/C(=N\OC(=O)COc1ccc([N+](=O)[O-])cc1)c1ccc(Br)cc1`, the inhibition was -1.86% (inactive).

Take `Cc1c(NC(=O)CSc2cccc3cccnc23)c(=O)n(-c2ccccc2)n1C`: the inhibition was 67.7% (active).

Turning to `COc1ccccc1C(c1nnnn1C(C)(C)C)N1CCN(Cc2ccccc2)CC1` (stereo not drawn), the inhibition is -3.59% (inactive).

Turning to `Cc1nnc(N/N=C/C2CC=CCC2)[nH]c1=O` (stereo not drawn), the inhibition is 0.195% (inactive).

Take `CCNS(=O)(=O)c1ccc(NC(=O)Nc2cccc(OC)c2)cc1`: the inhibition is -9.54% (inactive).

Take `CCOc1ccc(N(C)Cc2cc(=O)oc3ccc(OC)cc23)cc1`: the inhibition is 79.2% (active).

For the compound `O=C(NCc1cccnc1)c1cc(S(=O)(=O)N2CCOCC2)c(Cl)cc1Cl`, the inhibition was 3.92% (inactive).

In the case of `COC(=O)c1ccc(SCc2ccccc2)nc1`, the inhibition was -10.6% (inactive).

Take `COc1ccc(C(=O)CN2C(=O)NC3(CCc4ccccc43)C2=O)c(OC)c1` (stereo not drawn): the inhibition was 1.63% (inactive).

`Cc1csc(NC(=O)C2=COCCO2)n1`: the inhibition was -7.78% (inactive).

For the compound `CC(Nc1nc(N2CCOCC2)nc2ccccc12)c1ccccc1` (stereo not drawn), the inhibition was 31.7% (inactive).

Turning to `Cc1cc(OCCCN2CCN(Cc3ccccc3)CC2)ccc1[N+](=O)[O-]`, the inhibition is 55.7% (active).

For `COc1ccc(NS(=O)(=O)c2cc(NC(=O)/C=C/c3cc(OC)c(OC)c(OC)c3)ccc2N2CCCCC2)cc1`, the inhibition was 54.8% (active).

On to `Cc1ccc2nc(N(CCN(C)C)C(=O)C3=COCCO3)sc2c1`, for which the inhibition was 53% (inactive).

With `C/C(=N\NC(=O)Cc1ccc(Cl)cc1)c1ccccn1`, the inhibition was 64.9% (active).

On to `CN(C)CCCNC(=O)/C=C/c1ccc(OCc2c(F)cccc2Cl)cc1`, for which the inhibition is 55.5% (active).

With `COc1ccccc1OCCNC(=O)c1cc([N+](=O)[O-])cc([N+](=O)[O-])c1`, the inhibition is 72.3% (active).

On to `CC(Sc1nnc(-c2ccccc2F)n1C1CC1)C(N)=O` (stereo not drawn), for which the inhibition is -10.8% (inactive).

On to `CCOc1ccc(NC(=O)CCC(=O)N/N=C/c2ccc([N+](=O)[O-])s2)cc1`, for which the inhibition is 50.6% (inactive).

As to `O=C(Cn1cnc2cc([N+](=O)[O-])ccc2c1=O)NC(=O)NCc1ccccc1`, the inhibition was 62.3% (active).

In the case of `CCCCN(CCCC)CCCNC(=O)CN1C(=O)COc2ccc(S(=O)(=O)N3CCC(C)CC3)cc21`, the inhibition was 10.4% (inactive).

`Cc1ccc(-c2cn(S(=O)(=O)c3cccc([N+](=O)[O-])c3)nc2N)cc1`: the inhibition was 63.5% (active).

For `O=C(CNS(=O)(=O)c1ccccc1)N1CCN(C(=O)c2ccco2)CC1`, the inhibition is -1.99% (inactive).

On to `Cc1ccc(S(=O)(=O)n2cccc2CO)cc1`, for which the inhibition was -12.2% (inactive).

Turning to `CCc1noc(C)c1C(=O)Nc1nc(-c2ccccc2)cs1`, the inhibition was 6.55% (inactive).

As for `CC(C(=O)NCC1CCCCC1)N(C)Cc1cccc(Cl)c1` (stereo not drawn), the inhibition is 10.6% (inactive).

Turning to `COc1ccc(N=Cc2c(O)[nH]c3ccccc23)cc1OC`, the inhibition is -17.8% (inactive).

Turning to `CCc1ccc(N2CC(C(=O)Nc3ccc(S(=O)(=O)Nc4nccs4)cc3)CC2=O)cc1` (stereo not drawn), the inhibition is -8.72% (inactive).

With `CCN(CC(=O)Nc1cc(Cl)ccc1C)C(=O)CN1C(=O)NC2(CCCC2)C1=O`, the inhibition is 2.7% (inactive).

Turning to `Cc1nonc1NC(=O)c1oc2ccccc2c1C`, the inhibition was -12.6% (inactive).

Regarding `CC(C)Cc1nc(N2CCOCC2)c(C#N)c2c1CCC2`, the inhibition is 9.81% (inactive).

In the case of `Fc1ccccc1COc1cccc2cccnc12`, the inhibition was -0.777% (inactive).

Regarding `C=CCOc1cccc(CNCc2cccnc2)c1`, the inhibition was 17.4% (inactive).

On to `COc1ccc(C)cc1S(=O)(=O)Nc1cccc(Cl)c1Cl`, for which the inhibition was 8.72% (inactive).

With `O=C(NCCc1csc(-c2ccccc2)n1)c1ccccc1F`, the inhibition is 66.1% (active).

In the case of `COc1cccc(C(=O)Nc2cc3c(cc2Br)OCCCO3)c1`, the inhibition was 11.1% (inactive).

For `O=C(CSc1ncn[nH]1)N/N=C/c1ccc(F)cc1`, the inhibition is -12.6% (inactive).

For the compound `Brc1ccc(-c2csc(N/N=C/c3ccc4c(c3)OCO4)n2)cc1`, the inhibition is 31.5% (inactive).

Consider `COc1ccc(S(=O)(=O)N(CC(=O)N/N=C/c2ccccc2C(=O)O)c2ccccc2OC)cc1`, for which the inhibition is 20.6% (inactive).

As to `CCOc1ccc(NC(=O)COc2ccc(C(=O)N3CCC(C(N)=O)CC3)cc2OC)cc1`, the inhibition is -10.5% (inactive).

For the compound `Cc1noc(C)c1CSCC(=O)Nc1ccc(Br)cc1Cl`, the inhibition is 1.67% (inactive).

With `COc1ccc(NC(=O)CN(C)C(=O)c2ccc(NC3CC3)c([N+](=O)[O-])c2)cc1`, the inhibition was -6.67% (inactive).

Turning to `COc1ccc(C2CC(c3ccccc3)=NN2C(=O)CSc2nccc(=O)[nH]2)cc1` (stereo not drawn), the inhibition was -0.127% (inactive).

For `COc1ccc(S(=O)(=O)N2CCCCC2)cc1NC(=O)C1CC(=O)N(c2ccc3c(c2)OCCO3)C1` (stereo not drawn), the inhibition is -2.94% (inactive).

Consider `CN(C)CCCCCN(C)Cc1cc2ccccc2o1`, for which the inhibition is 69.5% (active).

Turning to `CCc1cc(C(N)=O)c(NC(=O)c2ccc(OC)cc2)s1`, the inhibition is 15.5% (inactive).

With `O=C(Nc1cccc(-c2nc3ncccc3o2)c1)c1ccco1`, the inhibition was 69.4% (active).

For `CSCCC(NC(=O)c1ccco1)C(=O)Nc1cc(C)ccn1` (stereo not drawn), the inhibition is -2.39% (inactive).

In the case of `Fc1ccccc1N=C1Nc2cccc3cccc1c23`, the inhibition was -4.12% (inactive).

Turning to `CCCS(=O)(=O)N1CCN=C1SCc1cccc(F)c1`, the inhibition was 6.03% (inactive).

For `COc1cc(OC)c(C(=O)OC(C)C(=O)Nc2cc(C(F)(F)F)ccc2Cl)cc1OC` (stereo not drawn), the inhibition is 18.6% (inactive).

With `CC(C)c1ccccc1OCC(O)CN(CC(O)COc1cccc2ccccc12)C(C)C` (stereo not drawn), the inhibition is 57.2% (active).

`C/C(=N\NC(=O)c1ccccc1F)c1ccccn1`: the inhibition is 23.5% (inactive).

With `O=C(N/N=C/c1ccc([N+](=O)[O-])o1)c1cn(-c2ccccc2)nc1-c1ccc(F)cc1`, the inhibition was 69.4% (active).

Turning to `OC(COc1cccc2ccccc12)CN1CCN(c2ccccn2)CC1` (stereo not drawn), the inhibition is -13.7% (inactive).

On to `NC(=O)C1(N2CCCCC2)CCN(C2CC(=O)N(Cc3ccc(N4CCCC4=O)cc3)C2=O)CC1` (stereo not drawn), for which the inhibition was 7.91% (inactive).

As for `COC(=O)C(C(=O)Nc1cccc(Cl)c1C)C1CCCC1` (stereo not drawn), the inhibition was -20.2% (inactive).

Turning to `CCN(CC)c1ccc(S(=O)(=O)N2CCOCC2)cc1NC(=O)CSc1cccc[n+]1[O-]`, the inhibition was 5.13% (inactive).

With `CC1(c2ccccc2)NC(=O)N(CC(=O)Nc2cc(Cl)ccc2N2CCOCC2)C1=O` (stereo not drawn), the inhibition was 5.62% (inactive).

Consider `O=C(COC(=O)/C=C/c1ccc(OC(F)F)cc1)NC1CCCCC1`, for which the inhibition is -1.87% (inactive).

Turning to `O=C(Nc1ncc([N+](=O)[O-])s1)C1COc2ccccc2O1` (stereo not drawn), the inhibition is -1.76% (inactive).

`CC1CCN(C(=O)c2cccc(S(=O)(=O)N3CCCc4ccccc43)c2)CC1`: the inhibition was 12.1% (inactive).

As for `COc1ccc(NS(=O)(=O)c2ccc(C)c(C(=O)NCC(c3cccs3)N3CCOCC3)c2)cc1` (stereo not drawn), the inhibition is 20.6% (inactive).

`OCC1(Cc2ccccc2)CCN(Cc2cc3ccccc3o2)CC1`: the inhibition was 16.6% (inactive).

For the compound `COc1cc(C2/C(=C(\O)c3ccc4c(c3)CC(C)O4)C(=O)C(=O)N2c2nnc(C)s2)cc(OC)c1OC` (stereo not drawn), the inhibition is -5.79% (inactive).

As for `Cc1cc(-n2nc(C)cc2C)n2nc(C)c(-c3ccccc3)c2n1`, the inhibition was 14.4% (inactive).

As for `Cc1ccc(-c2nn(-c3ccccc3)cc2C(=O)NCCCN2CCCC2=O)cc1`, the inhibition is -2.8% (inactive).

For `COc1ccccc1CCC(=O)NNC(=O)c1ccncc1`, the inhibition is 10.4% (inactive).

For `COc1ccc(Cl)cc1NS(=O)(=O)c1cccc(C(=O)NC2CCC(O)CC2)c1` (stereo not drawn), the inhibition is 3.45% (inactive).

For the compound `O=S(=O)(Nc1cccc(-c2ccc(N3CCOCC3)nn2)c1)c1ccc(Cl)c(Cl)c1`, the inhibition is -4.53% (inactive).

Regarding `CCn1c(SCc2ccccc2)nc2cc(OC)c(OC)cc2c1=O`, the inhibition was 18.8% (inactive).

Turning to `COc1ccc(NC(=O)CCS(=O)(=O)c2cc3c(cc2Cl)NC(=O)CO3)cc1OC`, the inhibition is 1.37% (inactive).

As for `CC(C)Nc1nnc(SC(C)C(=O)N(C)C2CCCCC2)s1` (stereo not drawn), the inhibition was -3% (inactive).

For the compound `NC(=O)Cn1nc([N+](=O)[O-])nc1Oc1ccc(Br)cc1`, the inhibition is 88.1% (active).

As for `CN(C)CCCN(C(=O)c1ccc(S(=O)(=O)N2CCCCCC2)cc1)c1nc2cc3c(cc2s1)OCCO3`, the inhibition is 65.3% (active).

For `Oc1ccc2ccccc2c1N=Nc1nccs1`, the inhibition was 71.1% (active).

In the case of `CC(C)(C)n1cnnc1Sc1ccc([N+](=O)[O-])cn1`, the inhibition was -5.35% (inactive).

With `O=C(/C=C/c1ccc(Cl)c([N+](=O)[O-])c1)c1ccc(O)cc1`, the inhibition is -0.939% (inactive).

Regarding `CN(C)CCN(C(=O)C1=COCCO1)c1nc2ccc(Cl)cc2s1`, the inhibition was 41.8% (inactive).

As to `CC(C)(C)[C@H]1C=C(C(=O)NCc2ccccc2)O[C@@H](OCc2ccc(CO)cc2)C1`, the inhibition was 7.55% (inactive).

These data come from PubChem BioAssay AID1885 (Broad Institute, 2009).
